The text below walks through data of ChEMBL document CHEMBL4118097, “Selective Inhibitors of Dual Leucine Zipper Kinase (DLK, MAP3K12) with Activity in a Model of Alzheimer's Disease” (J Med Chem, 2017).

As usually defined, the inhibition is the change of the read-out against control, counted positive when it falls. As usually defined, the IC50 is the concentration needed to halve the response being measured.

Assay [1] deals with Mitogen-activated protein kinase kinase kinase 12 (Mus musculus) (UniProt Q60700). As to the kind of experiment: Inhibition of DLK in CD-1 mouse DRG neuron assessed as axonal protection pre-incubated for 2 hrs before NGF deprivation for 16 to 20 hrs by Campenot chamber based fluorescence assay. In short, it runs like this: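 High-content imaging assay of axon degeneration, with automated quantification of axons. Protection is expressed relative to a positive control in which degeneration was not induced. EC50 was taken from dose-response curves, each point being the average of three independent assays ± SD.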

In assay [2] the target is Calcium/calmodulin-dependent protein kinase type II subunit alpha (Homo sapiens) (UniProt Q9UQM7). As to the kind of experiment: Inhibition of CamK2alpha (unknown origin) at 1 uM by FRET assay relative to control.
Assay [3] addresses Vascular endothelial growth factor receptor 3 (Homo sapiens) (UniProt P35916). As to the kind of experiment: Inhibition of recombinant GST-tagged human FLT4 cytoplasmic domain expressed in baculovirus expression system at 1 uM by FRET assay relative to control. In short, it runs like this: (§1)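 Single-point screen at 1 μM compound in a 220-kinase panel run by Life Technologies (SelectScreen). Z′-LYTE format: phosphorylation of a labeled peptide substrate read by FRET. Values are reported as percent inhibition.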

A further assay deals with Ephrin type-A receptor 7 (Homo sapiens, UniProt Q15375). As to the kind of experiment: Inhibition of recombinant GST-tagged human EphA7 cytoplasmic domain expressed in baculovirus expression system at 1 uM by FRET assay relative to control. In short, it runs like this: as §1
In assay [4] the target is Protein kinase C beta type (Homo sapiens) (UniProt P05771). As to the kind of experiment: Inhibition of PKCbeta1 (unknown origin) at 1 uM by FRET assay relative to control.
Protein kinase C beta type (Homo sapiens), sequence (P05771 2-671 limits assumed): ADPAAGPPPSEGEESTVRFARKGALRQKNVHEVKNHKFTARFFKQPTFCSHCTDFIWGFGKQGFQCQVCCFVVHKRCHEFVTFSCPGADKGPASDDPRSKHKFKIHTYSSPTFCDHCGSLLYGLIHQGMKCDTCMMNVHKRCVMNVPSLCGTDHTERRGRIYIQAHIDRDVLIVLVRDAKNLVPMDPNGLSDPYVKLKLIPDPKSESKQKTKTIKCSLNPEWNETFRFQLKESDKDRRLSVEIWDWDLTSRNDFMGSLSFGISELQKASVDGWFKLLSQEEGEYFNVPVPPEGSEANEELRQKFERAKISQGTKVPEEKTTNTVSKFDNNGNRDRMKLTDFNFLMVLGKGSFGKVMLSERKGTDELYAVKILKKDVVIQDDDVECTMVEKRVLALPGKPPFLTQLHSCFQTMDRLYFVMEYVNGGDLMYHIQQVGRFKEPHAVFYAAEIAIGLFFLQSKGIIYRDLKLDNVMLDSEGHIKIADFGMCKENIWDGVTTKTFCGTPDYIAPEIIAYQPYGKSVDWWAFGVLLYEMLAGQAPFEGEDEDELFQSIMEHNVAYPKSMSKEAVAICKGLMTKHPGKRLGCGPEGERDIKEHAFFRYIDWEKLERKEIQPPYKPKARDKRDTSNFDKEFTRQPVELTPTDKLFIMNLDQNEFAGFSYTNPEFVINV
Assay [5] deals with Serine/threonine-protein kinase pim-1 (Homo sapiens) (UniProt P11309). As to the kind of experiment: Inhibition of full length His-tagged human PIM1 expressed in baculovirus expression system at 1 uM by FRET assay relative to control.
Serine/threonine-protein kinase pim-1 (Homo sapiens), sequence (P11309 whole entry, looked up, the tested form may be a part): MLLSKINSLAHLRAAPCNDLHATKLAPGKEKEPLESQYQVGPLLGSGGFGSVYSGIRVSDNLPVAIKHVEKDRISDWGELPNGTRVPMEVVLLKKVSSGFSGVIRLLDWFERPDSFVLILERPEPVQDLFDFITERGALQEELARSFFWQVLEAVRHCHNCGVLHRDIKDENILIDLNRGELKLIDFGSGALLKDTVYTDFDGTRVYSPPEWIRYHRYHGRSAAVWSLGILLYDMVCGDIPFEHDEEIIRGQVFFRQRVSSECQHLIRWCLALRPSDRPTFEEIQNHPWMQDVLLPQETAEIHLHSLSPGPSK
Assay [6] deals with Serine/threonine-protein kinase PAK 4 (Homo sapiens, UniProt O96013). As to the kind of experiment: Inhibition of recombinant GST-tagged human PAK4 catalytic domain expressed in baculovirus expression system at 1 uM by FRET assay relative to control. In short, it runs like this: as §1
Serine/threonine-protein kinase PAK 4, sequence (O96013 whole entry, looked up, the tested form may be a part): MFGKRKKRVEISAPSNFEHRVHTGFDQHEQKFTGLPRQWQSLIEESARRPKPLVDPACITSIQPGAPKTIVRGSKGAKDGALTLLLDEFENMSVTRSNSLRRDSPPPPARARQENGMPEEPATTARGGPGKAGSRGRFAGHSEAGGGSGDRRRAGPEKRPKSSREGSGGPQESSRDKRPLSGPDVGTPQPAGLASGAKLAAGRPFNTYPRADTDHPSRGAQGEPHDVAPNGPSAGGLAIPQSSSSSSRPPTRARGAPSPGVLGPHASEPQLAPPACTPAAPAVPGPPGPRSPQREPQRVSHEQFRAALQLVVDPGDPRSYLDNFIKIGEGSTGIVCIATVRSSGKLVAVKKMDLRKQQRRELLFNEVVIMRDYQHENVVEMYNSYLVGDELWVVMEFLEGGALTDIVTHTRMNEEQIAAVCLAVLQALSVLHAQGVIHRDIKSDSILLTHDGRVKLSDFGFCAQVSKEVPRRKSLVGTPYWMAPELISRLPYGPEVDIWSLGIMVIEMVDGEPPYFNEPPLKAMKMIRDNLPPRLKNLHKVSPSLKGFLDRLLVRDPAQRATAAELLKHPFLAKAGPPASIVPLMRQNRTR
The target in assay [7] is Serine/threonine-protein kinase NLK (Homo sapiens) (UniProt Q9UBE8). As to the kind of experiment: Inhibition of recombinant full length GST-tagged human NLK expressed in baculovirus expression system at 1 uM by FRET assay relative to control. In outline:
(§2)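 Single-concentration screen at 1 μM in Life Technologies SelectScreen, across a 220-kinase panel. Z′-LYTE format measures phosphorylation of a labeled peptide by FRET. Results are reported as percent inhibition.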

For assay [8], the target named is Serine/threonine-protein kinase MRCK alpha (Homo sapiens) (UniProt Q5VT25). As to the kind of experiment: Inhibition of recombinant His-tagged human MRCKalpha expressed in baculovirus at 1 uM by FRET assay relative to control. In short, it runs like this: as §1
Assay [9] addresses Mitogen-activated protein kinase kinase kinase 10 (Homo sapiens, UniProt Q02779). As to the kind of experiment: Inhibition of recombinant human full length GST-tagged MLK2 expressed in baculovirus at 1 uM by FRET assay relative to control.
The target in assay [10] is Dual specificity mitogen-activated protein kinase kinase 6 (Homo sapiens) (UniProt P52564). As to the kind of experiment: Inhibition of recombinant human full length His-tagged MKK6 expressed in baculovirus at 1 uM by FRET assay relative to control.
Assay [11] concerns the target Tyrosine-protein kinase Mer (Homo sapiens) (UniProt Q12866). As to the kind of experiment: Inhibition of recombinant GST-tagged human Mer cytoplasmic domain expressed in baculovirus expression system at 1 uM by FRET assay relative to control. In outline: as §1
Assay [12] concerns the target Tyrosine-protein kinase Yes (Homo sapiens) (UniProt P07947). As to the kind of experiment: Inhibition of recombinant full length GST-tagged human Yes expressed in baculovirus expression system at 1 uM by FRET assay relative to control.
Assay [13] deals with Serine/threonine-protein kinase Sgk3 (Homo sapiens) (UniProt Q96BR1). As to the kind of experiment: Inhibition of recombinant full length GST-tagged human SGK3 catalytic domain (87 to 496 residues) expressed in baculovirus expression system at 1 uM by FRET assay relative to control. In short, it runs like this:
as §2

Assay [14] addresses Protein kinase C eta type (Homo sapiens) (UniProt P24723). As to the kind of experiment: Inhibition of PKCeta (unknown origin) at 1 uM by FRET assay relative to control.
Assay [15] deals with Mitogen-activated protein kinase 10 (Homo sapiens, UniProt P53779). As to the kind of experiment: Inhibition of recombinant full length GST-tagged human JNK3 expressed in baculovirus expression system by FRET assay.
Mitogen-activated protein kinase 10, sequence (P53779 whole entry): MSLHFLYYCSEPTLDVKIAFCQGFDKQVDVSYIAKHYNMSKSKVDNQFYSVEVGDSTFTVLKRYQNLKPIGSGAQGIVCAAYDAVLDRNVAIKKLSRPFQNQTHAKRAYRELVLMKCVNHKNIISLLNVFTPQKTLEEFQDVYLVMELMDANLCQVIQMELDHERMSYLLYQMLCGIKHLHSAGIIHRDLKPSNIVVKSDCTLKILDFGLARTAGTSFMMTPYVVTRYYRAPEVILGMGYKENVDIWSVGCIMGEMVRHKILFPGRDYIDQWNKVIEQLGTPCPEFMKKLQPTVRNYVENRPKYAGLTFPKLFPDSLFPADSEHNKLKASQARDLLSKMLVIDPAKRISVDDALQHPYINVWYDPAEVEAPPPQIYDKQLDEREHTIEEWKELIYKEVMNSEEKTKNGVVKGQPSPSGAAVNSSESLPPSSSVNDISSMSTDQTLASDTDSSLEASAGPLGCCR
Assay [16] has as its target Beta-1 adrenergic receptor (Homo sapiens) (UniProt P08588). As to the kind of experiment: Binding affinity to recombinant human beta1 adrenergic receptor at 10 uM relative to control. In short, it runs like this:
(§3)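 Broad radioligand-binding and enzyme screening panel covering 42 targets (biogenic amine and neuropeptide receptors, ion channels, neurotransmitter transporters, acetylcholinesterase). Single test concentration of 10 μM. Results expressed as binding relative to control, with a hit defined as >50% of control.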

Assay [17] has as its target Histamine H2 receptor (Homo sapiens) (UniProt P25021). As to the kind of experiment: Binding affinity to recombinant human H2 receptor at 10 uM relative to control. In short, it runs like this:
as §3

For a further assay, the species on record is Homo sapiens. As to the kind of experiment: Binding affinity to L-type calcium channel dihydropyridine binding site (unknown origin) receptor at 10 uM relative to control. In short, it runs like this: as §3
Assay [18] deals with Sodium-dependent noradrenaline transporter (Homo sapiens) (UniProt P23975). As to the kind of experiment: Binding affinity to recombinant human norepinephrine transporter at 10 uM relative to control. In outline:
as §3

Sodium-dependent noradrenaline transporter (Homo sapiens), sequence (P23975 whole entry): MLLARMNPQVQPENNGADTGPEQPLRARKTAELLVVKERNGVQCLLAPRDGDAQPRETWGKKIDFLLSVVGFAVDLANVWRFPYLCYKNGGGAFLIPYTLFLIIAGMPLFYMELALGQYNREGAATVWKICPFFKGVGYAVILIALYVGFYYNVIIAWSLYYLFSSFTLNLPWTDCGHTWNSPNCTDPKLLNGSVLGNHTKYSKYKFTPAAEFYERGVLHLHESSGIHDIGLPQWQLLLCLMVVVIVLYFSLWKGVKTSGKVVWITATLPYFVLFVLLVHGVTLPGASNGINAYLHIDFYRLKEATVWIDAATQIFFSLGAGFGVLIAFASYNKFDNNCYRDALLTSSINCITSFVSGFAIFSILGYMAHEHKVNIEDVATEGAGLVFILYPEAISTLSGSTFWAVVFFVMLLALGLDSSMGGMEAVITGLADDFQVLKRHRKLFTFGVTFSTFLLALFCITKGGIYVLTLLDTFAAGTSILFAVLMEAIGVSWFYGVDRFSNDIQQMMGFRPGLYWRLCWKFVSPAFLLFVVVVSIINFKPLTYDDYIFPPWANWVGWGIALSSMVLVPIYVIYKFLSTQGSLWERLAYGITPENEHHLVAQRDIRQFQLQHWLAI
Beta-1 adrenergic receptor (Homo sapiens), sequence (P08588 whole entry, looked up): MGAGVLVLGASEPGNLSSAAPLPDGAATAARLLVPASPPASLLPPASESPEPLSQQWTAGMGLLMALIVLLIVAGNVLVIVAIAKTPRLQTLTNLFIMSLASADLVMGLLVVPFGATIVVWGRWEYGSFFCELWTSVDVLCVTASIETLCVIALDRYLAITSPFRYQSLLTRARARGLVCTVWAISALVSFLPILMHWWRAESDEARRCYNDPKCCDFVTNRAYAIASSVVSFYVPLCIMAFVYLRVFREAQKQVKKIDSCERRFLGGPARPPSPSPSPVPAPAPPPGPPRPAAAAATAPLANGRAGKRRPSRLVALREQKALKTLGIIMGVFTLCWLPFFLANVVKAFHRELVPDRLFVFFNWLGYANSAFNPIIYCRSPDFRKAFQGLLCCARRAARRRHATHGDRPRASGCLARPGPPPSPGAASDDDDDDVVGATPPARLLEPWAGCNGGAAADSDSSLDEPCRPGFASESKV
Vascular endothelial growth factor receptor 3 (Homo sapiens), sequence (P35916 whole entry, the tested form may be a part): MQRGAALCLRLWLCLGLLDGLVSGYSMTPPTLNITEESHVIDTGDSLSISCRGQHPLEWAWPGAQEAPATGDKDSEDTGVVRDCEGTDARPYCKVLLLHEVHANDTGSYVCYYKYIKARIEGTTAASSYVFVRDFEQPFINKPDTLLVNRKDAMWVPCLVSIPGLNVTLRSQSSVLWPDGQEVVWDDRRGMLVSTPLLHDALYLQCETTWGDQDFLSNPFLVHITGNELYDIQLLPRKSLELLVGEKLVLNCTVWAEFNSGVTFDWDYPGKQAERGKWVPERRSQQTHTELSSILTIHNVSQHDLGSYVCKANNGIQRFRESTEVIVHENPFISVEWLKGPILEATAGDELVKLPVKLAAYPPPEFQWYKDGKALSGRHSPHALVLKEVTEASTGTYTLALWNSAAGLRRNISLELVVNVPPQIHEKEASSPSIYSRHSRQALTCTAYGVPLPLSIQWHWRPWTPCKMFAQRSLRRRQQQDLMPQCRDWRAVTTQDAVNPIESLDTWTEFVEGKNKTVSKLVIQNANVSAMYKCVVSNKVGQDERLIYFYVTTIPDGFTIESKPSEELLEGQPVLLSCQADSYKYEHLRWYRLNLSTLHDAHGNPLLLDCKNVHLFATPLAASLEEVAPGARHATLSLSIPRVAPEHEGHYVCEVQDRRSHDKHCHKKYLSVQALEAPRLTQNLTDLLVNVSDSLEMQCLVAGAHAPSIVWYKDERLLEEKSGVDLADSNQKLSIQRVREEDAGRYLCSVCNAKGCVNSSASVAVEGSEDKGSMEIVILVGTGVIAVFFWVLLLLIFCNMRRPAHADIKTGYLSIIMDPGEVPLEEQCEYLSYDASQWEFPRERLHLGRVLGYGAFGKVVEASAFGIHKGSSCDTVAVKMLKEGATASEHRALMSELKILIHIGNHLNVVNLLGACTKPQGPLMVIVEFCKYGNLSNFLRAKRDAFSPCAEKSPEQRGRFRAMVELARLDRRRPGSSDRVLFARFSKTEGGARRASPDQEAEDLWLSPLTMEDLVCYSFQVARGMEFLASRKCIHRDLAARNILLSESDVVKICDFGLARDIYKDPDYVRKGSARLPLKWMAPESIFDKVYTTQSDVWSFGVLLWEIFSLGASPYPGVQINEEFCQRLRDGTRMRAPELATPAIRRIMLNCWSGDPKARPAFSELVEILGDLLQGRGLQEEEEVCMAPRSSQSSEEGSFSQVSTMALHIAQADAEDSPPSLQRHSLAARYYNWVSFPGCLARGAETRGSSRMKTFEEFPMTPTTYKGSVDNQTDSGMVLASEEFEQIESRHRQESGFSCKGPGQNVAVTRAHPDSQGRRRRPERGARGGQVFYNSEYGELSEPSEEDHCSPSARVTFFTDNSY
Serine/threonine-protein kinase Sgk3 (Homo sapiens), sequence (Q96BR1 whole entry, the tested form may be a part): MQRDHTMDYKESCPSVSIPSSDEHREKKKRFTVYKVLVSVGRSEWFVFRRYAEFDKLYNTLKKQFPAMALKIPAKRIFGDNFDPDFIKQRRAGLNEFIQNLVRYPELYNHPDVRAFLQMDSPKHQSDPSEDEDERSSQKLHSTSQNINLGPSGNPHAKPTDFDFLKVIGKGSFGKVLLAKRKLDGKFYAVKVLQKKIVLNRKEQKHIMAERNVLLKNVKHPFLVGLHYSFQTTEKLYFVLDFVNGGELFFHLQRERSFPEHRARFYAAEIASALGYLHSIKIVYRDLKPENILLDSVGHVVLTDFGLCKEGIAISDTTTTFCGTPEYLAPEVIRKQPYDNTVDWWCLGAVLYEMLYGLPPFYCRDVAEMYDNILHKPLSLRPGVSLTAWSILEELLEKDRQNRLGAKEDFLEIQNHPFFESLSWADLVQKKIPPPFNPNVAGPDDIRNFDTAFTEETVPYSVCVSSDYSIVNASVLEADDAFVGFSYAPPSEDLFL

As to `CC(C)n1nc(-c2cnc(N)c(OC(F)(F)F)c2)cc1[C@H]1[C@@H]2CN(C3COC3)C[C@@H]21`, the Activity result in assay [1] is “Dose-dependent effect”; in assay [16], above 50%; in assay [17], above 50%; in the assay filed under Homo sapiens it was above 50%; in [18] it was above 50%. The inhibition was 2.4% in assay [2]; 22.1% in assay [3]; 39% at Ephrin type-A receptor 7; 1.1% in assay [4]; -4.6% in assay [5]; 69.5% in [6]. For the same compound, the inhibition in [7] was -4.5%; in assay [8] it was 0.4%; in [9], 10.9%; in assay [10], 10.6%; in [11] it was 22.5%; in [12] it was 15.8%. The inhibition was found to be 6.1% in assay [13] and 1.7% in assay [14]. Further, the half-maximal inhibitory concentration (IC50) in assay [15] is above 10 µM.

As for `Nc1ncc(-c2cc([C@H]3[C@@H]4CN(C5COC5)C[C@@H]43)n(CC3CC3)n2)cc1C(F)(F)F`, the Activity entry was “Dose-dependent effect” in assay [1]; above 50% in assay [16]; above 50% in [17]; above 50% in the assay filed under Homo sapiens; above 50% in assay [18]. Moreover, the inhibition is 0.6% in [2]; 44.6% in assay [3]; 51.4% on Ephrin type-A receptor 7; -7.3% in [4]; -4% in assay [5]; 40.5% in assay [6]. The inhibition in [7] is -4.7%; in assay [8], 4.3%; in assay [9], 13.2%; in assay [10], -0.9%; in [11] it was 37%; in assay [12] it was 29.8%. Further, the inhibition was -0.1% in [13] and -3.9% in assay [14]. Further, in assay [15], the IC50 is above 10 µM.
